Measurements published in ChEMBL document CHEMBL1156527, “Potent D-peptide inhibitors of HIV-1 entry” (Proc Natl Acad Sci U S A, 2007).
Active and inactive are the calls of the source. The rule behind the calls is not given here.

Legend:
[1] = test system: Human immunodeficiency virus 1; test: Antiviral activity against HIV1 JRFL in HOS-CD4-CCR5 cells by viral infectivity assay; type: functional, organism-based; details: Human immunodeficiency virus 1, JRFL
Outline: (§1)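 Single-cycle pseudovirion entry assay. HXB2 pseudovirions were used on HOS-CD4-CXCR4 cells, and BaL or JRFL on HOS-CD4-CCR5 cells. 8 μg/ml DEAE-Dextran served as fusion enhancer, and medium was changed ≈24 h post-infection. DMSO-dissolved samples were run at 1% final DMSO against a 1% DMSO uninhibited control. IC50 comes from duplicate assays. Toxicity was checked microscopically and by luciferase with VSV-G pseudotyped virions, where a >10% loss meant toxicity.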

[2] = test system: Human immunodeficiency virus 1; test: Antiviral activity against HIV1 BaL in HOS-CD4-CCR5 cells by viral infectivity assay; type: functional, organism-based; details: Human immunodeficiency virus 1, BaL; outline: as §1
[3] = test system: Human immunodeficiency virus 1; test: Antiviral activity against HIV1 HXB2 in HOS-CD4-CXCR4 cells by viral infectivity assay; type: functional, organism-based; details: Human immunodeficiency virus 1, HXB2; outline: as §1
[4] = Binding affinity to HIV1 N-trimer gp41 mimic IZN36 by surface plasmon resonance analysis
[5] = test system: Human immunodeficiency virus 1; test: Antiviral activity against HIV1 JRFL in HOS-CD4-CCR5 cells at 100 uM by viral infectivity assay; type: functional, organism-based
Outline: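 JRFL pseudovirions were tested in single-cycle infection of HOS-CD4-CCR5 cells with 8 μg/ml DEAE-Dextran and a medium change ≈24 h post-infection. Inhibition was scored at 100 μM. DMSO-dissolved samples were at 1% final DMSO, normalized to a 1% DMSO control.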

HOS = test: Cytotoxicity in VSV-G pseudotyped virion infected human HOS-CD4-CXCR4 cells assessed as luciferase level at 100 uM after 24 hrs; type: cell-based
Outline: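 Single-cycle infection in HOS-CD4 target cells with VSV-G-pseudotyped luciferase virions in the presence of peptide, using 8 μg/ml DEAE-Dextran as fusion enhancer. Media were changed about 24 h after infection. DMSO-dissolved samples were run at 1% final DMSO against a 1% DMSO uninhibited control. A luciferase drop of more than 10% counted as cytotoxicity, alongside microscopic inspection at about 24 h.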

Question: Which IC50 [1] does the source give for CC(C)C[C@@H](NC(=O)[C@@H](Cc1c[nH]c2ccccc12)NC(=O)[C@@H](CCC(N)=O)NC(=O)[C@@H](Cc1c[nH]c2ccccc12)NC(=O)[C@@H](CCC(=O)O)NC(=O)[C@H]1CCCN1C(=O)[C@@H](Cc1ccc(O)cc1)NC(=O)[C@@H](CC(=O)O)NC(=O)[C@@H](CS)NC(=O)[C@@H](C)NC(=O)CNC(=O)[C@H](N)CCCCN)C(=O)N[C@H](CS)C(=O)N[C@H](C)C(=O)N[C@H](C)C(=O)O here?
Answer: 24000 nM

Question: What about the IC50 [2] of the same molecule?
Answer: 2200 nM

Question: And the IC50 [3]?
Answer: 620 nM

Question: What about the Kd [4] of the same molecule?
Answer: 80 nM

Question: For CC(C)C[C@@H](NC(=O)[C@@H](Cc1c[nH]c2ccccc12)NC(=O)[C@@H](CCC(N)=O)NC(=O)[C@@H](Cc1c[nH]c2ccccc12)NC(=O)[C@@H](CCC(=O)O)NC(=O)[C@@H](CCCCN)NC(=O)[C@@H](Cc1ccc(O)cc1)NC(=O)[C@@H](CC(=O)O)NC(=O)[C@@H](CS)NC(=O)[C@@H](C)NC(=O)CNC(=O)[C@H](N)CCCCN)C(=O)N[C@H](CS)C(=O)N[C@H](C)C(=O)N[C@H](C)C(=O)O, which IC50 [1] is on record?
Answer: 110000 nM

Question: And the IC50 [3]?
Answer: 1700 nM

Question: And the Kd [4]?
Answer: 170 nM

Question: For CC(C)C[C@@H](NC(=O)[C@@H](Cc1c[nH]c2ccccc12)NC(=O)[C@@H](CCCNC(=N)N)NC(=O)[C@@H](Cc1c[nH]c2ccccc12)NC(=O)[C@@H](CCC(=O)O)NC(=O)[C@H]1CCCN1C(=O)[C@@H](CO)NC(=O)[C@@H](CCC(=O)O)NC(=O)[C@@H](CS)NC(=O)[C@@H](C)NC(=O)CNC(=O)[C@@H](CCCCN)NC(=O)[C@H](N)CCCCN)C(=O)N[C@H](CS)C(=O)N[C@H](C)C(=O)N[C@H](C)C(=O)O, which IC50 [3] is on record?
Answer: 2200 nM

Question: For CC(C)C[C@@H](NC(=O)[C@@H](Cc1c[nH]c2ccccc12)NC(=O)[C@@H](CCCNC(=N)N)NC(=O)[C@@H](Cc1c[nH]c2ccccc12)NC(=O)[C@@H](CCC(=O)O)NC(=O)[C@H]1CCCN1C(=O)[C@@H](CO)NC(=O)[C@@H](CCC(=O)O)NC(=O)[C@H](CS)NC(=O)[C@@H](C)NC(=O)CNC(=O)[C@@H](CCCCN)NC(=O)[C@H](N)CCCCN)C(=O)N[C@@H](CS)C(=O)N[C@H](C)C(=O)N[C@H](C)C(=O)O, which Activity [5] is on record?
Answer: inactive

Question: Which IC50 [1] does the source give for CC(C)C[C@@H](NC(=O)[C@@H](Cc1c[nH]c2ccccc12)NC(=O)[C@@H](CCCNC(=N)N)NC(=O)[C@@H](Cc1c[nH]c2ccccc12)NC(=O)[C@@H](CCC(=O)O)NC(=O)[C@H]1CCCN1C(=O)[C@@H](Cc1ccc(O)cc1)NC(=O)[C@@H](CC(=O)O)NC(=O)[C@@H](CS)NC(=O)[C@@H](C)NC(=O)CNC(=O)[C@H](N)CCCCN)C(=O)N[C@H](CS)C(=O)N[C@H](C)C(=O)N[C@H](C)C(=O)O here?
Answer: 66000 nM

Question: And the IC50 [3]?
Answer: 1300 nM

Question: And the Kd [4]?
Answer: 130 nM

Question: What does the source list for CC(C)C[C@@H](NC(=O)[C@@H](CC(C)C)NC(=O)[C@@H](CCC(=O)O)NC(=O)[C@@H](CS)NC(=O)[C@@H](C)NC(=O)CNC(=O)[C@@H](CCCCN)NC(=O)[C@H](N)CCCCN)C(=O)NCC(=O)N[C@H](Cc1c[nH]c2ccccc12)C(=O)N[C@H](CCC(=O)O)C(=O)N[C@H](Cc1c[nH]c2ccccc12)C(=O)N[C@H](C)C(=O)N[C@H](Cc1c[nH]c2ccccc12)C(=O)N[C@H](CC(C)C)C(=O)N[C@H](CS)C(=O)N[C@H](C)C(=O)N[C@H](C)C(=O)O?
Answer: Activity (HOS): Toxic; IC50 [1]: > 25000 nM; IC50 [2]: 12000 nM; IC50 [3]: 9500 nM; Kd [4]: 7000 nM

Question: With CC(C)C[C@@H](NC(=O)[C@@H](Cc1c[nH]c2ccccc12)NC(=O)[C@@H](CCCNC(=N)N)NC(=O)[C@@H](Cc1c[nH]c2ccccc12)NC(=O)[C@@H](CCC(=O)O)NC(=O)[C@H]1CCCN1C(=O)[C@@H](Cc1ccc(O)cc1)NC(=O)[C@@H](CC(=O)O)NC(=O)[C@@H](CS)NC(=O)[C@@H](C)NC(=O)CNC(=O)[C@@H](CCCCN)NC(=O)[C@H](N)CCCCN)C(=O)N[C@H](CS)C(=O)N[C@H](C)C(=O)N[C@H](C)C(=O)O as the molecule, how does the IC50 [3] read?
Answer: 2600 nM

Question: And the Kd [4]?
Answer: 170 nM
